Data reported in ChEMBL document CHEMBL4390651, “Indole based antimalarial compounds targeting the melatonin pathway: Their design, synthesis and biological evaluation” (Eur J Med Chem, 2019).
The source made the active and inactive calls. The calls are words filed in the database; no cut-off is given here.

Experiments:
[1] = system: Plasmodium falciparum; experiment: Antimalarial activity against Plasmodium falciparum 3D7 infected in human erythrocytes assessed as reduction in [3H]hypoxanthine incorporation pretreated for 24 hrs followed by [3H]hypoxanthine addition and measured after 48 hrs by scintillation counting method
[2] = system: Plasmodium falciparum; experiment: Antimalarial activity against synchronized ring stage of Plasmodium falciparum 3D7 infected in human erythrocytes assessed as inhibition of parasite growth at 10 uM incubated for 0 to 48 hrs by Giemsa staining-based microscopic analysis; format: functional
Outline: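 3D7 was sorbitol-synchronized to ring stage at 1% parasitemia, cultured in human O+ erythrocytes (5% hematocrit, RPMI 1640/albumax, 37 °C, low-O2 gas), and exposed for 48 h, with DMSO as control. Giemsa smears at 0, 12, 24, 36 and 48 h gave parasitemia and stage morphology. Mean ± SD of three independent experiments.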

[3] = system: Plasmodium falciparum; experiment: Antimalarial activity against ring stage of Plasmodium falciparum 3D7 infected in human erythrocytes assessed as parasite survival level at 10 uM measured immediately at 0 hrs by Giemsa staining-based microscopic analysis (reference value: 96.4 +/- 5.09%); format: functional; conditions: 3D7, 0 h
[4] = system: Plasmodium falciparum; experiment: Antimalarial activity against trophozoite stage of Plasmodium falciparum 3D7 infected in human erythrocytes assessed as parasite survival level at 10 uM measured immediately at 0 hrs by Giemsa staining-based microscopic analysis (reference value: 3.55 +/- 5.02%); format: functional; conditions: 3D7, 0 h
[5] = system: Plasmodium falciparum; experiment: Antimalarial activity against schizont stage of Plasmodium falciparum 3D7 infected in human erythrocytes assessed as parasite survival level at 10 uM measured immediately at 0 hrs by Giemsa staining-based microscopic analysis (reference value: 0%); format: functional; conditions: 3D7, 0 h
[6] = system: Plasmodium falciparum; experiment: Antimalarial activity against ring stage of Plasmodium falciparum 3D7 infected in human erythrocytes assessed as parasite survival level at 10 uM incubated for 48 hrs by Giemsa staining-based microscopic analysis (reference value: 51.3 +/- 1.83%); format: functional; conditions: 3D7, 48 h
[7] = system: Plasmodium falciparum; experiment: Antimalarial activity against trophozoite stage of Plasmodium falciparum 3D7 infected in human erythrocytes assessed as parasite survival level at 10 uM incubated for 48 hrs by Giemsa staining-based microscopic analysis (reference value: 43.65 +/- 5.16%); format: functional; conditions: 3D7, 48 h
[8] = system: Plasmodium falciparum; experiment: Antimalarial activity against schizont stage of Plasmodium falciparum 3D7 infected in human erythrocytes assessed as parasite survival level at 10 uM incubated for 48 hrs by Giemsa staining-based microscopic analysis (reference value: 5 +/- 7.07%); format: functional; conditions: 3D7, 48 h
[9] = system: Plasmodium falciparum; experiment: Antimalarial activity against synchronized ring stage of Plasmodium falciparum 3D7 infected in human erythrocytes assessed as inhibition of parasite growth incubated for 48 hrs by Giemsa staining-based microscopic analysis; format: functional, organism-based; conditions: 3D7, 48 h
Outline: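 Sorbitol-synchronized ring-stage 3D7 in human O+ erythrocytes was exposed to four concentrations (1, 5, 10 and 20) for 48 h. Parasitemia was counted on Giemsa smears and IC50 taken from the dose-response curve. Mean ± SD of three independent experiments.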

[10] = system: Plasmodium falciparum; experiment: Antimalarial activity against chloroquine resistant Plasmodium falciparum RKL9 infected in human erythrocytes assessed as reduction in parasitemia incubated for 0 to 48 hrs by Giemsa staining-based microscopic analysis; format: functional, organism-based
Outline: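 Sorbitol-synchronized ring-stage culture at 1% parasitemia, 5% hematocrit in human O+ erythrocytes (RPMI 1640, 0.5% albumax, hypoxanthine, gentamicin; 37 °C, 5% CO2/5% O2/90% N2). Compounds at […] for 48 h. Parasitemia counted on Giemsa-stained smears at 0 and 48 h. DMSO control. Mean of three independent experiments ±SD.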

[11] = Stability of the compound in 0.01 N HCL at pH 2.0 assessed as compound remaining at 1 mg/ml incubated for 0 to 24 hrs by HPLC analysis relative to control; format: physicochemical; conditions: for Stability: buffer
Outline: (§1)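 Compound stock in acetonitrile was added to 1.0 mL of fresh 0.01 N HCl (pH 2.0) or phosphate buffer (pH 7.4), held at 37 °C, and the amount remaining was measured by HPLC at intervals from 0 to 24 h.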

[12] = Stability of the compound in phosphate buffer at pH 7.4 assessed as compound remaining at 1 mg/ml incubated for 0 to 24 hrs by HPLC analysis relative to control; format: physicochemical; conditions: for remaining at 1 mg/ml: phosphate buffer, read-out: Stability
Outline: as §1

[13] = system: Plasmodium falciparum; experiment: Antimalarial activity against Plasmodium falciparum 3D7 ring stage synchronized forms infected in human erythrocytes assessed as inhibition of parasite proliferation at 5 uM incubated for 48 hrs by Giemsa-staining method; format: functional; conditions: 3D7, 48 h
Outline: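 P. falciparum 3D7 grown in human O+ erythrocytes at 5% hematocrit in RPMI 1640 with NaHCO3, albumax, gentamicin and hypoxanthine, at 37 °C under 90% N2/5% CO2/5% O2. Single-concentration screen read as % inhibition of parasite proliferation. Mean of three experiments, each in triplicate.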

[14] = system: Plasmodium falciparum; experiment: Antimalarial activity against mixed stage of Plasmodium falciparum infected in human erythrocytes assessed as protection against melatonin-induced parasite synchronization by measuring parasitemia at 1 uM measured immediately at 0 hrs by Giemsa staining-based microscopic analysis (reference value: 1.05 +/- 0.07%); format: functional
[15] = system: Plasmodium falciparum; experiment: Antimalarial activity against mixed stage of Plasmodium falciparum infected in human erythrocytes assessed as protection against melatonin-induced parasite synchronization by measuring parasitemia at 5 uM measured immediately at 0 hrs by Giemsa staining-based microscopic analysis (reference value: 1.05 +/- 0.07%); format: functional
[16] = system: Plasmodium falciparum; experiment: Antimalarial activity against mixed stage of Plasmodium falciparum infected in human erythrocytes assessed as protection against melatonin-induced parasite synchronization by measuring parasitemia at 1 uM incubated for 48 hrs by Giemsa staining-based microscopic analysis (reference value: 4.76 +/- 0.61%); format: functional
[17] = system: Plasmodium falciparum; experiment: Antimalarial activity against mixed stage of Plasmodium falciparum infected in human erythrocytes assessed as protection against melatonin-induced parasite synchronization by measuring parasitemia at 5 uM incubated for 48 hrs by Giemsa staining-based microscopic analysis (reference value: 4.76 +/- 0.61%); format: functional
[18] = system: Plasmodium falciparum; experiment: Antimalarial activity against ring stage of Plasmodium falciparum infected in human erythrocytes assessed as protection against melatonin-induced parasite synchronization by measuring parasitemia 1 uM measured immediately by Giemsa staining-based microscopic analysis (reference value: 23.90 +/- 0.84%); format: functional
[19] = system: Plasmodium falciparum; experiment: Antimalarial activity against troph stage of Plasmodium falciparum infected in human erythrocytes assessed as protection against melatonin-induced parasite synchronization by measuring parasitemia 1 uM measured immediately by Giemsa staining-based microscopic analysis (reference value: 52.50 +/- 0.70%); format: functional
[20] = system: Plasmodium falciparum; experiment: Antimalarial activity against schizont stage of Plasmodium falciparum infected in human erythrocytes assessed as protection against melatonin-induced parasite synchronization by measuring parasitemia 1 uM measured immediately by Giemsa staining-based microscopic analysis (reference value: 23.25 +/- 0.35%); format: functional
[21] = system: Plasmodium falciparum; experiment: Antimalarial activity against ring stage of Plasmodium falciparum infected in human erythrocytes assessed as protection against melatonin-induced parasite synchronization by measuring parasitemia 5 uM measured immediately by Giemsa staining-based microscopic analysis (reference value: 23.90 +/- 0.84%); format: functional
[22] = system: Plasmodium falciparum; experiment: Antimalarial activity against troph stage of Plasmodium falciparum infected in human erythrocytes assessed as protection against melatonin-induced parasite synchronization by measuring parasitemia 5 uM measured immediately by Giemsa staining-based microscopic analysis (reference value: 52.50 +/- 0.70%); format: functional
[23] = system: Plasmodium falciparum; experiment: Antimalarial activity against schizont stage of Plasmodium falciparum infected in human erythrocytes assessed as protection against melatonin-induced parasite synchronization by measuring parasitemia 5 uM measured immediately by Giemsa staining-based microscopic analysis (reference value: 23.25 +/- 0.35%); format: functional
[24] = system: Plasmodium falciparum; experiment: Antimalarial activity against ring stage of Plasmodium falciparum infected in human erythrocytes assessed as protection against melatonin-induced parasite synchronization by measuring parasitemia 1 uM incubated for 48 hrs by Giemsa staining-based microscopic analysis (reference value: 11.80 +/- 9.19%); format: functional
[25] = system: Plasmodium falciparum; experiment: Antimalarial activity against troph stage of Plasmodium falciparum infected in human erythrocytes assessed as protection against melatonin-induced parasite synchronization by measuring parasitemia 1 uM incubated for 48 hrs by Giemsa staining-based microscopic analysis (reference value: 88.20 +/- 9.19%); format: functional
[26] = system: Plasmodium falciparum; experiment: Antimalarial activity against schizont stage of Plasmodium falciparum infected in human erythrocytes assessed as protection against melatonin-induced parasite synchronization by measuring parasitemia 1 uM incubated for 48 hrs by Giemsa staining-based microscopic analysis (reference value: 0%); format: functional
[27] = system: Plasmodium falciparum; experiment: Antimalarial activity against ring stage of Plasmodium falciparum infected in human erythrocytes assessed as protection against melatonin-induced parasite synchronization by measuring parasitemia 5 uM incubated for 48 hrs by Giemsa staining-based microscopic analysis (reference value: 11.80 +/- 9.19%); format: functional
[28] = system: Plasmodium falciparum; experiment: Antimalarial activity against troph stage of Plasmodium falciparum infected in human erythrocytes assessed as protection against melatonin-induced parasite synchronization by measuring parasitemia 5 uM incubated for 48 hrs by Giemsa staining-based microscopic analysis (reference value: 88.20 +/- 9.19%); format: functional
[29] = system: Plasmodium falciparum; experiment: Antimalarial activity against schizont stage of Plasmodium falciparum infected in human erythrocytes assessed as protection against melatonin-induced parasite synchronization by measuring parasitemia 5 uM incubated for 48 hrs by Giemsa staining-based microscopic analysis (reference value: 0%); format: functional
[30] = target: Melatonin receptor type 1A (Homo sapiens) (UniProt P48039); experiment: Inhibition of human MTNR1 receptor at 500 nM using TMB as substrate preincubated for 1 hr followed by substrate addition by ELISA relative to control
Outline: (§2)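 ELISA kit format: compounds incubated 1 h with MTNR1 receptor (5 ng/mL), melatonin as control. TMB substrate, stop solution, OD read at 450 nm; expressed as % inhibition.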

[31] = target: Melatonin receptor type 1A (Homo sapiens) (UniProt P48039); experiment: Inhibition of human MTNR1 receptor at 5 uM using TMB as substrate preincubated for 1 hr followed by substrate addition by ELISA relative to control
Outline: as §2

Melatonin receptor type 1A (Homo sapiens), sequence (P48039 whole entry): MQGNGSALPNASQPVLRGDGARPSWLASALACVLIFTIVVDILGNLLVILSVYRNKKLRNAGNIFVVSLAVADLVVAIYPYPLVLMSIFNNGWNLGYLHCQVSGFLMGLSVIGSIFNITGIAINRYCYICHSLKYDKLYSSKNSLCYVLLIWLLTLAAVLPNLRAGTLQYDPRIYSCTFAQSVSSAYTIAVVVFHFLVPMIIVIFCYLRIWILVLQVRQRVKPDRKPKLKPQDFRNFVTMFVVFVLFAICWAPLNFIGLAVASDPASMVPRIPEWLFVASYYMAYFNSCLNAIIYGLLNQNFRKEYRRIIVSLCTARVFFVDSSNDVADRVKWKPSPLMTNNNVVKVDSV

CC(C)=C[C@H]1C[C@@](C)(/C=C/c2[nH]c3ccccc3c2CCN(C)C)n2c1c(CCN(C)C)c1ccccc12
IC50 [1]: 150 to 1420 nM

CNCCc1c(/C=C/[C@@]2(C)C[C@H](C=C(C)C)c3c(CCNC)c4ccccc4n32)[nH]c2ccccc12
IC50 [1]: 150 to 1420 nM

C/N=C(\c1[nH]c2ccccc2c1CCNC(=O)OC)c1c(F)cccc1F
growth inhibition (GI) [2]: Active
survival at 10 µM [3]: 93%
survival at 10 µM [4]: 3%
survival at 10 µM [5]: 2.82%
survival at 10 µM [6]: 61.2%
survival at 10 µM [7]: 27.5%
survival at 10 µM [8]: 11.2%
IC50 [9]: 730 nM
inhibition [10]: Dose dependent effect
remaining at 1 mg/ml ([11]; 0.01 N HCl, read-out: Stability): 90%
remaining at 1 mg/ml [12]: 95%

CC(C)=C[C@H]1C[C@](C)(/C=C/c2[nH]c3ccccc3c2CCN(C)C)n2c1c(CCN(C)C)c1ccccc12
IC50 [1]: 150 to 1420 nM

COC(=O)NCCc1c(C(=O)c2ccc(Cl)cc2)[nH]c2ccccc12
inhibition at 5 µM [13]: 9%

CC(=O)NCCc1c(Cc2ccccc2)[nH]c2ccccc12 [LUZINDOLE]
inhibition at 5 µM [13]: 48%
growth inhibition (GI) [2]: Active
survival at 10 µM [3]: 91.5%
survival at 10 µM [4]: 8%
survival at 10 µM [5]: 0.5%
survival at 10 µM [6]: 61.6%
survival at 10 µM [7]: 38.4%
survival at 10 µM [8]: 0%
Activity [14]: 1.1%
Activity [15]: 1.03%
Activity [16]: 2.88%
Activity [17]: 2.56%
Activity [18]: 23%
Activity [19]: 50.5%
Activity [20]: 25.8%
Activity [21]: 23.75%
Activity [22]: 51.9%
Activity [23]: 24%
Activity [24]: 19.1%
Activity [25]: 80.9%
Activity [26]: 0%
Activity [27]: 21.97%
Activity [28]: 77.15%
Activity [29]: 0.88%

C/N=C(\c1cc(Br)cs1)c1[nH]c2ccccc2c1CCNC(=O)OC
inhibition at 10 µM [2]: 15%

C/N=C(/c1ccc(Cl)cc1)c1[nH]c2ccccc2c1CCNC(=O)OC
inhibition at 5 µM [13]: 32%

C/N=C(/c1ccccc1)c1[nH]c2ccccc2c1CCNC(=O)OC
growth inhibition (GI) [2]: Active
survival at 10 µM [3]: 95.8%
survival at 10 µM [4]: 4.15%
survival at 10 µM [5]: 0%
survival at 10 µM [6]: 17.5%
survival at 10 µM [7]: 77.5%
survival at 10 µM [8]: 5%
IC50 [9]: 890 nM
inhibition [10]: Dose dependent effect
Stability [11]: Unstable
Stability ([12]; buffer): Unstable

C/N=C(/c1cc(C(F)(F)F)cc(C(F)(F)F)c1)c1[nH]c2ccc(OC)cc2c1CCNC(=O)OC
growth inhibition (GI) [2]: Active
survival at 10 µM [3]: 95%
survival at 10 µM [4]: 5%
survival at 10 µM [5]: 0%
survival at 10 µM [6]: 4.95%
survival at 10 µM [7]: 95%
survival at 10 µM [8]: 0%
IC50 [9]: 740 nM
inhibition [10]: Dose dependent effect
Activity [14]: 1.15%
Activity [15]: 1.1%
Activity [16]: 2.8%
Activity [17]: 1.65%
Activity [18]: 24.2%
Activity [19]: 53.8%
Activity [20]: 22.95%
Activity [21]: 24.1%
Activity [22]: 53.25%
Activity [23]: 21.85%
Activity [24]: 18%
Activity [25]: 79.1%
Activity [26]: 2.9%
Activity [27]: 27.25%
Activity [28]: 70.9%
Activity [29]: 1.85%
inhibition [30]: 75%
inhibition [31]: 85%
Stability [11]: Unstable
remaining at 1 mg/ml [12]: 60%

C/N=C(/c1ccc(OC)cc1F)c1[nH]c2ccccc2c1CCNC(=O)OC
inhibition at 5 µM [13]: 47%
